# Rows were chosen to be rich in hits. Some 2.2% of all compounds tested hit in one or more screens of this group.
# NR2E3 ag-1: activates human photoreceptor nuclear receptor NR2E3; Q9Y5X4; 320,000 compounds, 0.12% hits; GST-NR2E3/biotin-RetCOR TR-FRET, 1536-well; inhibition of corepressor binding, % at 4.78 µM;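 active = percent inhibition above the cutoff of mean plus 3 SD of all tested compounds, set per screening campaign, cut at about 20% in these data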;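 also: 0% = DMSO wells and 100% = biotin wells as full block of FRET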
# Target sequence (Q9Y5X4 whole entry, looked up): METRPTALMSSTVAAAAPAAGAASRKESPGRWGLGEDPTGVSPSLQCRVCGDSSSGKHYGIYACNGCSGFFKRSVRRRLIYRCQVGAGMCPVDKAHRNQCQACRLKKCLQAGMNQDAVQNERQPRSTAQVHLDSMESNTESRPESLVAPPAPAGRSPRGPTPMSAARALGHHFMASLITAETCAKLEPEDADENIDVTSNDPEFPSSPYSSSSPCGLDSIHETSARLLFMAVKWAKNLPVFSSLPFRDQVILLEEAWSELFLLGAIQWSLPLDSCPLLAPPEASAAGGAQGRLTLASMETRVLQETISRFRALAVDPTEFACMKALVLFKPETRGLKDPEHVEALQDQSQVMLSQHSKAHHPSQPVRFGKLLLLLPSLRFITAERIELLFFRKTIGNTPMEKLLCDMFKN
#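 Material: NR2E3–RetCOR corepressor complex | Quantity: 1.35 nM GST-tagged NR2E3 final | Schedule: 5 h at 4 °C | Replication: Singlicate compound wells | Reagent: RetCOR corepressor, biotinylated, 7 nM | Controls: Biotin wells as high control, 0.6% DMSO wells as low control | Signal: TR-FRET, Eu(K)-anti-GST donor, streptavidin-D2 acceptor, ex 340, em 617/671 nm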
# NR2E3 ag-2: agonists of human NR2E3 nuclear receptor | CHO-S Gal4-NCOR/VP16-NR2E3 two-hybrid, luciferase | inhibition of corepressor binding, % at 3.98 µM | AID 602229 | 360,000 compounds, 0.35% hits | Q9Y5X4;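 active = inhibition above the mean of all tested compounds plus 3 SD, cut at about 70% in these data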;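 also: 0% = DMSO with NR2E3 transfected cells and 100% = cells lacking NR2E3 construct; higher means lower luciferase signal from less NR2E3 corepressor binding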
# SMARCA2 act: SMARCA2 function activation, primary screen; MG213 cells, MMTV-luciferase reporter, dexamethasone, overnight; activation, % at 9.1 µM; 370,000 compounds, 1% hits; in the data active = activation above about 7.8%;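 also: 0% = vehicle wells and 100% = reference activator wells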
# NR2F2 inh: blocks human COUP-TFII nuclear receptor. P24468. HEK293T NGFI-A luciferase reporter, luminescence. inhibition, % at 8.6 µM. 370,000 compounds, 0.7% hits. AID 686940;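 active = inhibition above a per-plate cutoff, mean inhibition of test wells between control levels plus 3 SD, cut at about 38% in these data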;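 also: cells cotransfected with COUP-TFII expression vector driving the NGFI-A reporter; 0% = median of COUP-TF2 test wells and 100% = reporter-only cells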
# GalR3 antagonist: blocks the human galanin receptor 3; HEK293 GalR3-CNG cAMP membrane potential fluorescence; galR3 body fused to GalR1 C-terminus; inhibition, % at 3 µM; 360,000 compounds, 0.44% hits; AID 651719;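 active = inhibition above the screen-wide average plus 3 SD, cut at about 13% in these data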;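 also: forskolin and galanin both at EC90 stimulate the cells; cAMP rise reported by CNG channel membrane potential dye signal; 0% = forskolin plus galanin with DMSO and 100% = forskolin alone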
# Target sequence (O60755 1-299 limits assumed): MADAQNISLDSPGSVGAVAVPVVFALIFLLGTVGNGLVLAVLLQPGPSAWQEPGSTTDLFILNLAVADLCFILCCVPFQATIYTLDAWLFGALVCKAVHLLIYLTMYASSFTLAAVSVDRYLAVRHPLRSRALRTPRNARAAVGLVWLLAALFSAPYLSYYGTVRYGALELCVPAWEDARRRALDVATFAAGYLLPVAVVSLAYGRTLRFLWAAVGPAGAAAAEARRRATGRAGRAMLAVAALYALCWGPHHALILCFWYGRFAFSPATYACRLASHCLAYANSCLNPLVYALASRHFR
# GalR3 antag conf: confirmation of human galanin receptor 3 antagonists | shares compounds with GalR3 antagonist | HEK293 GalR3 CNG cAMP biosensor, membrane potential fluorescence; galR3 fused to GalR1 carboxy tail; challenged with forskolin and galanin at EC90 | inhibition, % at 3 µM | 1,600 compounds, 59% hits;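 active = inhibition above the primary screen's cutoff, the mean inhibition of all screened compounds plus 3 SD, cut at about 13% in these data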;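 also: 0% = forskolin plus galanin and 100% = forskolin alone with DMSO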
# HEK-CNG parental: counter-screen for GalR3 antagonists: nonspecific agonists in parental HEK-CNG cells; HEK293-CNG parental cells, cAMP membrane potential fluorescence; normalised: DMSO wells 0%, forskolin wells 100%; 1,600 compounds, 10% hits; activation, % at 3 µM; shares compounds with GalR3 antagonist; in the data active = activation above about 1.3%
# VP16 Luc counter: VP16 inhibition counter-screen for COUP-TFII; shares compounds with NR2F2 inh; HEK293 Gal4-VP16 luciferase reporter, luminescence; inhibition, % at 8.5 µM; 2,500 compounds, 25% hits; AID 687007; in the data active = inhibition above about 13%
# NR2F2 inh conf: confirmation of human COUP-TFII (NR2F2) inhibitors; shares compounds with NR2F2 inh; HEK293 NGFI-A luciferase reporter, luminescence; inhibition, % at 8.5 µM; 2,500 compounds, 45% hits; AID 687008;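 active = mean inhibition over three repeats above a set limit taken from the earlier primary screen, cut at about 38% in these data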;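 also: 100% = cells given the luciferase reporter alone without the COUP-TF2 vector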
# Starred values were filed as active, the others as inactive; . = no result shown.
SMILES,NR2E3 ag-1,NR2E3 ag-2,SMARCA2 act,NR2F2 inh,GalR3 antagonist,GalR3 antag conf,HEK-CNG parental,VP16 Luc counter,NR2F2 inh conf
COC(=O)c1ccc(NC(=O)c2ccc(CN3CCOCC3)cc2)cc1,1,-1,-6,48*,92*,4,0,-4,16
Cn1nccc1C(=O)Nn1cnnc1,-2,-38,-2,-5,.,6,0,.,.
O=C(Nc1ccc(N2CCN(C(=O)c3ccccc3)CC2)c(Cl)c1)c1ccco1,-4,9,-1,16,0,.,.,.,.
O=S1(=O)c2ccc(N3CCCC3)cc2Oc2ccccc2CN1Cc1cn(Cc2ccccc2C(F)(F)F)nn1,.,.,-6,-11,.,.,.,.,.
OCCC1CN(Cc2cnc(-c3ccc(Cl)cc3)nc2)CCN1C1CCCCC1 (centres undefined),3,-3,-5,37*,83*,13*,0,-26,0
O=[N+]([O-])c1ccccc1/C=C/C=Nn1c(-c2ccc(F)cc2)n[nH]c1=S,.,.,6,13,.,.,.,.,.
Cn1c(CN2CCCCC2)nc2cc(NC(=O)c3cccc(Br)c3)ccc21,-1,-31,-4,49*,18*,38*,0,-43,11
COCCOC(=O)c1c(NC(=O)CN2CCOCC2)sc(C(N)=O)c1C,-2,-4,2,9,-2,.,.,.,.
Cc1ccc(S(=O)(=O)N2[C@@H](c3ccc(Cl)cc3)C(C(=O)O)=C[C@H]2CC2CCCC2)cc1,.,30,-3,3,-8,.,.,.,.
Cc1cc(C)nc(/N=C(\N)Nc2ccc(OCc3ccccc3)cc2)n1,0,39,-3,47*,35*,7,7.8*,4,27
CC1CCCN(S(=O)(=O)c2cc(C(=O)NCCc3ccc(S(N)(=O)=O)cc3)ccc2Cl)C1 (centres undefined),.,7,-6,64*,75*,15*,-1,7,39*
O=C(c1ccc(CNS(=O)(=O)c2ccccc2)cc1)N1CCN(Cc2ccccc2)CC1,3,12,-8,58*,21*,10,0,-4,16
CCN1CCN(S(=O)(=O)c2cc(OCC(=O)NC3CCCCC3)c(C)cc2Cl)CC1,2,32,-5,46*,25*,55*,0,9,37
O=[N+]([O-])c1ccc(N=Nc2c(Cl)cc(O)cc2Cl)cc1,-2,13,-7,64*,35*,31*,3.9*,-73,49*
CCOC(=O)NC[C@@]1(C(=O)OC)CC(=O)N(Cc2ccc(Cl)cc2)[C@@H]1c1ccc(OC)cc1,.,.,-3,2,.,.,.,.,.
Cc1ccc(C)c(NC(=O)CSc2nccn2Cc2ccco2)c1,-2,-32,4,-11,-2,.,.,.,.
COc1ccc(S(=O)(=O)N2CCN(C(=O)CSc3nc4ccccc4nc3N3CCCCC3)CC2)cc1,.,.,-3,19,.,.,.,.,.
O=C(OC12CCCN(C1)/C(=C/c1ccc(Cl)cc1)C2)c1ccco1 (centres undefined),.,.,-5,-17,.,.,.,.,.
COc1ccccc1NS(=O)(=O)c1cc(C(=O)NC2CCN(Cc3ccccc3)CC2)ccc1C,.,.,-5,68*,90*,103*,1,6,45*
C=CCN(c1ccccc1)S(=O)(=O)c1cccc(C(=O)NC2CCN(Cc3ccccc3)CC2)c1,1,10,-4,58*,89*,62*,1.4*,3,44*
Cc1ccc(Oc2ccc(C(=O)NCc3ccncc3)cc2)cc1,.,-5,-7,74*,83*,97*,-1,-7,41*
CCc1ccc(CN2CCN(C(=O)c3cccc(OC)c3OC)CC2)cc1,3,5,-6,54*,98*,101*,0,-6,40*
Cc1ccc(Cn2ncc3c(N4CCN(Cc5ccc(Cl)cc5)CC4)ncnc32)cc1,0,-5,-5,39*,53*,69*,1,11,51*
CCN1/C(=C/c2ccc3cc(C)cc(C)c3[n+]2CC)Sc2cc(C)ccc21,.,91*,-9,66*,49*,58*,9.7*,23*,69*
CN(Cc1ccccc1)S(=O)(=O)c1cccc(C(=O)OCc2ccccc2)c1,.,.,-1,-20,.,.,.,.,.
SMILES,NR2E3 ag-1,NR2E3 ag-2,SMARCA2 act,NR2F2 inh,GalR3 antagonist,GalR3 antag conf,HEK-CNG parental,VP16 Luc counter,NR2F2 inh conf
Cc1ccc(-c2c(NC(=O)c3ccccc3)nc3ncccn23)cc1,.,.,5,10,.,.,.,.,.
COc1ccc(/C=C2\Sc3ccc(C(=O)N4CCN(Cc5ccccc5)CC4)cc3N(C)C2=O)cc1OC,0,22,-4,71*,60*,106*,0,6,58*
COC(=O)C[C@@H]1CC[C@H]2[C@@H](COc3ccc(NC(=O)Nc4ccccc4C)cc3C(=O)N2C)O1,.,.,-1,-23,.,.,.,.,.
CC(C)CNC(=O)OCc1cn(Cc2cccc(F)c2F)nn1,.,.,1,3,.,.,.,.,.
COc1ccc(OC)c(CCNC(=O)C(C)n2nc(C)c3c(C)n(-c4ccc(C)cc4)nc3c2=O)c1 (centres undefined),1,39,-3,73*,50*,91*,0,18*,73*
CCCCCCn1c2c(c(=N)c3c1CCC3)CCC2,0,11,-10,78*,35*,21*,0,13,70*
COC(=O)[C@@]12CCCCC3=C1N(CCC3)C(=O)[C@H]2CC(=O)NCCCCc1ccccc1,.,.,-3,-6,.,.,.,.,.
COC(=O)[C@]12C[C@H](CC(=O)NCc3ccccc3)C(=O)N(Cc3cccc4ccccc34)C1=C[C@H](C1CCCC1)O[C@@H]2C,.,.,-5,9,.,.,.,.,.
COc1cc2c(cc1NC(=O)CSc1nnc(COc3ccccc3)n1Cc1ccco1)oc1ccccc12,.,.,-1,-2,.,.,.,.,.
COc1ccccc1CNC(=O)C1CC(c2ccccc2[N+](=O)[O-])=NO1 (centres undefined),0,-6,-2,0,.,9,0,.,.
O=C(COc1ccc(Br)cc1Br)NC1CCCC1,2,-75,-4,47*,42*,73*,0,-123,-3
Cc1ccccc1NC(=O)N1CCCC1C(=O)NCc1cccs1 (centres undefined),3,-6,0,4,.,1,-2,.,.

# Assay outcomes deposited in PubChem by The Scripps Research Institute Molecular Screening Center.
